# Source: publication PMC3052282 (Journal of biomolecular screening, 2010)
# Entries after “also recorded” stand apart in the source; their conditions may differ.
# Legend:
# [1] = target: T1, DnaK-DnaJ (Escherichia coli, UniProt P0A6Y8); experiment: High throughput ATPase assay of DnaK-DnaJ; format: biochemical; settings: for inhibition of DnaK-DnaJ ATPase activity upon re-testing: repurchased (fresh) samples
# [2] = target: T1, DnaK-DnaJ; experiment: DnaJ-mediated stimulation of ATP turnover by DnaK; format: biochemical; settings: DnaK 0.6 μM
# Outline: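 E. coli DnaK (purified) at 0.6 µM with DnaJ titrated, in 100 mM Tris-HCl, 20 mM KCl, 6 mM MgCl2, 0.01% Triton X-100, pH 7.4. Reaction started with 7 mM ATP stock and run 3 h at 37 °C. Quinaldine red–molybdate reagent added for 2 min, quenched with sodium citrate, then 15 min at 37 °C. Absorbance read at 530 nm; triplicates.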
# [3] = target: DnaK binding to luciferase (Escherichia coli, UniProt P0A6Y8); experiment: ELISA of DnaK binding to the model substrate firefly luciferase; settings: 0.05 μM DnaK + 1 mM ATP
# Chain of DnaK binding to luciferase (P0A6Y8 whole entry): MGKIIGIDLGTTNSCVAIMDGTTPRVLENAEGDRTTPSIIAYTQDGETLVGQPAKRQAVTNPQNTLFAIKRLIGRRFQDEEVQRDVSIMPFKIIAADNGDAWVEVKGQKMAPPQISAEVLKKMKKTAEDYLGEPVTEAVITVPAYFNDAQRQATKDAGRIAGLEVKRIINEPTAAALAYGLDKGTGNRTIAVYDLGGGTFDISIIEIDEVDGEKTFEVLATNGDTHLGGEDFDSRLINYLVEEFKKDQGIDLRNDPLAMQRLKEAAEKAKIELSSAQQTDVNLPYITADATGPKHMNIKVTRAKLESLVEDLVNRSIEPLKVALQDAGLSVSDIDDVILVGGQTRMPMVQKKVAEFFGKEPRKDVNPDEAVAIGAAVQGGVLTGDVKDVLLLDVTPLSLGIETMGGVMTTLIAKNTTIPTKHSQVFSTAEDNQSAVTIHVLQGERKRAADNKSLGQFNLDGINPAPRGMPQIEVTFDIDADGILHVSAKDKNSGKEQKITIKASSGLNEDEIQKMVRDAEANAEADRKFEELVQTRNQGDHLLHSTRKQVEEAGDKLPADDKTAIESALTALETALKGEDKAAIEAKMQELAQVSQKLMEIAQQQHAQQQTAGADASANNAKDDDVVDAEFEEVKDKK
# [4] = target: DnaK (Escherichia coli, UniProt P0A6Y8); experiment: Intrinsic ATPase activity of DnaK; format: biochemical; settings: without DnaJ stimulation
# Chain of DnaK (P0A6Y8 whole entry): as above
# [5] = target: firefly luciferase [luciferase: P08659]; experiment: ELISA
# Chain of firefly luciferase [luciferase: P08659] (P08659 whole entry): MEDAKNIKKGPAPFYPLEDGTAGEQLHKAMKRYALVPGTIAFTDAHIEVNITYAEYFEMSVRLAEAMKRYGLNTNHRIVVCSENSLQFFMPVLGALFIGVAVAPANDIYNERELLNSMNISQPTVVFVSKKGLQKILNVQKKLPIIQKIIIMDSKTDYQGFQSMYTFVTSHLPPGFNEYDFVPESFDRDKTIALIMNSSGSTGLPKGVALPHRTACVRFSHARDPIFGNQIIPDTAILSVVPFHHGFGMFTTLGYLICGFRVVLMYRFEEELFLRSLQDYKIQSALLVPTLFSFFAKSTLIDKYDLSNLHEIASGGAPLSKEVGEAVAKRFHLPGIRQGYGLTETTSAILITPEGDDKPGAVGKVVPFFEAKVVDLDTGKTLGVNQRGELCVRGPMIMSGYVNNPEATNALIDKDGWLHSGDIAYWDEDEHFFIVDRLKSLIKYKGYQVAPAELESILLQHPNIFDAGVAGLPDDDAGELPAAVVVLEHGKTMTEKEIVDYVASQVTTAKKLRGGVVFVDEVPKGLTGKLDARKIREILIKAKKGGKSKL
# T1 sequence (P0A6Y8 whole entry): as the sequence (P0A6Y8 whole entry) above
# Chain of Escherichia coli heat shock protein 70 (Hsp70/DnaK) (P0A6Y8 whole entry): as above
Molecule,inhibition of DnaK-DnaJ ATPase activity upon re-testing [1],IC50 [1] [µM],also measured
"O=C(O)c1cccc2c1NC(c1ccc([N+](=O)[O-])cc1)C1CC=CC21 (stereo not drawn) [1a, 4-(4-nitrophenyl)-3a,4,5,9b-tetrahydro-3H-cyclopenta[c]quinoline-6-carboxylic acid]",none of these compounds were inhibitors,,
"O=C(O)c1ccc2c(c1)C1C=CCC1C(c1ccc(Cl)cc1)N2 (stereo not drawn) [1b, 4-(4-chlorophenyl)-3a,4,5,9b-tetrahydro-3H-cyclopenta[c]quinoline-8-carboxylic acid]",none of these compounds were inhibitors,,
"O=C(O)c1ccc2c(c1)C1C=CCC1C(c1cccc(C(F)(F)F)c1)N2 (stereo not drawn) [1c, 4-(3-(trifluoromethyl)phenyl)-3a,4,5,9b-tetrahydro-3H-cyclopenta[c]quinoline-8-carboxylic acid]",none of these compounds were inhibitors,,
"CCc1ccc(C2Nc3ccc(C(=O)O)cc3C3C=CCC32)cc1 (stereo not drawn) [1d, 4-(4-ethylphenyl)-3a,4,5,9b-tetrahydro-3H-cyclopenta[c]quinoline-8-carboxylic acid]",none of these compounds were inhibitors,,
"CCOC(=O)c1c(N)n(-c2ccccc2)c2nc3ccccc3nc12 [2a, ethyl 2-amino-1-phenyl-1H-pyrrolo[2,3-b]quinoxaline-3-carboxylate]",,> 500,
"CCCCCCn1c(N)c(C(=O)OCC)c2nc3ccccc3nc21 [2b, ethyl 2-amino-1-hexyl-1H-pyrrolo[2,3-b]quinoxaline-3-carboxylate]",,> 500,
"Cc1cc(C(F)(F)F)c(C#N)c(SCC(=O)c2ccccc2)n1 [3a, 6-methyl-2-((2-oxo-2-phenylethyl)thio)-4-(trifluoromethyl)nicotinonitrile]",,> 500,
"CCOC(=O)c1c(N)sc2c1CCN(C(C)=O)C2 [3b, ethyl 6-acetyl-2-amino-4,5,6,7-tetrahydrothieno[2,3-c]pyridine-3-carboxylate]",,> 500,
"COc1cc(C(=O)NS(=O)(=O)c2ccccc2C)ccc1Cc1cn(C)c2ccc(NC(=O)OC3CCCC3)cc12 [3c, cyclopentyl (3-(2-methoxy-4-((o-tolylsulfonyl)carbamoyl)benzyl)-1-methyl-1H-indol-5-yl) carbamate]",,37 ± 1,K0.5 of DnaJ ([2]; in presence of 25 μM compound): 0.18 ± 0.01 µM; K0.5 of DnaJ ([2]; in presence of 50 μM compound): 0.96 ± 0.16 µM; K0.5 of DnaJ ([2]; in presence of 100 μM compound): greater than 2 μM; effect on apparent affinity of DnaK for luciferase [3]: significantly improved the apparent affinity; also recorded: significantly enhanced this interaction; effect on the intrinsic ATPase activity of DnaK [4]: little effect on the intrinsic ATPase activity
Escherichia coli heat shock protein 70 (Hsp70/DnaK) (from UniProt P0A6Y8 1-638) (natural protein),,,Kd [5]: 0.26 µM
